# Results pooled from the literature.
Compound,test,system,setting,endpoint,result
O=C1CC[C@H](N2Cc3cc(N4CCN(CC5CCN(c6ccc([C@@H]7c8ccc(O)cc8CC[C@@H]7c7ccccc7)cc6)CC5)CC4)ccc3C2=O)C(=O)N1,metabolic stability,"Sprague-Dawley rat, hepatocytes",1 µM,hepatocyte CLint,8.4 µL/min/10⁶ cells
Cc1ccc(Cn2cc(C(=O)NN)c(=O)c3cc(Oc4ccccc4)ccc32)cc1,shake flask,PBS,"2 h, pH 7.4",logD,2
C=C(F)C(=O)N1CCN(c2nc(OC[C@@H]3CCCN3C)nc3c2CCN(c2cccc4cccc(Cl)c24)C3)C[C@@H]1CC#N,potentiometric,,pH 7.4,logD,3.6
CC(/C=C/C=C(\C)C(=O)O)=C\C=C\C=C(C)\C=C\C=C(/C)C(=O)O,shake flask,PBS,"2 h, pH 7.4",logD,0.7
CCn1ccc2c([C@](O)(c3cnc(C(F)(F)F)c(Cl)c3)C3CC3)n(C)nc2c1=O,metabolic stability,"male Sprague-Dawley rat, hepatocytes","0.5 µM, pH 7.4",hepatocyte CLint,3.3 µL/min/10⁶ cells
CCOc1ccc2ccc(=O)oc2c1,metabolic stability,"male Sprague-Dawley rat, hepatocytes",1 µM,hepatocyte CLint,52.8 µL/min/10⁶ cells
O=C(O)Cc1ccccc1Nc1c(Cl)cccc1Cl,metabolic stability,"Sprague-Dawley rat, hepatocytes","0.5 µM, pH 7.4",hepatocyte CLint,66 µL/min/10⁶ cells
C[C@H]1Oc2cc(cnc2N)-c2c(nn(C)c2C#N)CN(C)C(=O)c2ccc(F)cc21,,"bovine, serum",,fraction unbound,0.98
COCCc1ccc(OCC(O)CNC(C)C)cc1 (stereo not drawn),metabolic stability,"Sprague-Dawley rat, hepatocytes","0.5 µM, pH 7.4",hepatocyte CLint,35 µL/min/10⁶ cells
Cc1c(C(=O)O)ccc2c3n(nc12)[C@@H]1[C@H](C3)N(CC2CC2)[C@@]2(C(=O)Nc3cc(Cl)ccc32)[C@H]1c1cccc(Cl)c1F,,"bovine, serum",,fraction unbound,0.045
CCn1cc(C)c2c([C@H](N)c3ccc(C(F)(F)F)nc3)n(C)nc2c1=O,metabolic stability,"male Sprague-Dawley rat, hepatocytes","0.5 µM, pH 7.4",hepatocyte CLint,1.9 µL/min/10⁶ cells
Cc1c(N(C)C)ccc2cc(C(=O)NS(=O)(=O)c3ccccc3-c3ccccc3)oc12,,,pH 7.5,logD,2.1
O=c1ccc2ccc(O)cc2o1,metabolic stability,"rat, liver microsomes",,scaled CLint,1030 mL/min/kg
COc1cc2nc3n(c(=O)c2cc1Cl)CC[C@@H]1[C@@H]3CCCN1CC1COC1,shake flask,aqueous buffer,"1 h, pH 7.4",logD,2.3
O=c1ccc2ccc(O)cc2o1,metabolic stability,"Sprague-Dawley rat, hepatocytes",1 µM,hepatocyte CLint,61 µL/min/10⁶ cells
